Data as given in paper PMC8108540 (Arteriosclerosis, thrombosis, and vascular biology, 2020).
Where a SMILES comes first, the peptide text is derived from it. The star is where a group is joined. Palmitoyl = CCCCCCCCCCCCCCCC(=O)*

Tests used:
[1] = molecular target: T1, PAR2 (Homo sapiens, UniProt P55085); assay: Calcium flux, recombinant PAR2, SLIGRL; format: cell-based; details: GPR310 6 μM; 100 μM SLIGRL
T1 sequence (P55085 26-397): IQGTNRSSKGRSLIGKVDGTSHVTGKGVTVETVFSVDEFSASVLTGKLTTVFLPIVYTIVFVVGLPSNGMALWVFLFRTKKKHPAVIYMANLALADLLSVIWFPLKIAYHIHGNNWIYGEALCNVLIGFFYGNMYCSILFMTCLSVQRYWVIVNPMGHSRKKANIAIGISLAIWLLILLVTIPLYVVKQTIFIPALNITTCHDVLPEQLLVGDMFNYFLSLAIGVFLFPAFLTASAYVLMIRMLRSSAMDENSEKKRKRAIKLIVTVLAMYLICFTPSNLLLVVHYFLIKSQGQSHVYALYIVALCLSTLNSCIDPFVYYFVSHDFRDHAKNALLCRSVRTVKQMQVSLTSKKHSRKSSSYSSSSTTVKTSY

[2] = system: Rap1; assay: AYPGKF; format: cell-based; details: human platelets, peak shifted from 5 to 15 minutes
[3] = system: ADP receptors; assay: Calcium flux, ADP; format: cell-based, human; details: GPR310 6 μM; 20 μM ADP
[4] = system: platelet-rich plasma; assay: Thrombin-induced clot retraction in PRP; format: cell-based, human; details: 10 or 30 μM inhibitor, 3 nmol/L thrombin, RT, 15 minutes to 4 hours
Procedure, shortened: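 Citrated platelet-rich plasma adjusted to […] and diluted in PBS with red blood cells in glass tubes. CaCl2 added to a final 0.5 mmol/L. Pretreated with 10 or 30 μM test compound, P2Y12 inhibitor or vehicle. Clotting started with 3 or 10 nmol/L thrombin at room temperature. Clots photographed at 0, 5, 10, 15 and 30 min and at 1, 2 and 4 h.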

[5] = molecular target: T2, PAR1 (Homo sapiens, UniProt P25116); assay: Calcium flux in HEK293 recombinant system, SFLLRN; format: cell-based; details: GPR310 6 μM, 100 μM SFLLRN
T2 sequence (P25116 22-425): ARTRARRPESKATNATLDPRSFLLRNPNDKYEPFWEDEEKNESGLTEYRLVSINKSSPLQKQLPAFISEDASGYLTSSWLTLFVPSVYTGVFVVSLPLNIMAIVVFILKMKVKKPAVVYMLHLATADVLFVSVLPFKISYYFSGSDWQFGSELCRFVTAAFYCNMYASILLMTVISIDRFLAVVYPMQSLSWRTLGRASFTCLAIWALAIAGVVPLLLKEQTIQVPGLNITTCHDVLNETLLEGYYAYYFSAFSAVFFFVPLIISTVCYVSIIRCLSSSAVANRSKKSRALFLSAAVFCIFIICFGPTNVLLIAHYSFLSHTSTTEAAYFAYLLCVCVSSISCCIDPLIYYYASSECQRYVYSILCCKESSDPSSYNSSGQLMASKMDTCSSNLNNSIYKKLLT

[6] = system: PAR1; assay: PAR1; format: cell-based, human
[7] = system: pAKT, pERK; assay: Immunoblot of thrombin-induced Akt and ERK phosphorylation in human platelets; format: cell-based; details: 1 μM GPR310, 3 nmol/L thrombin, 15 min
Procedure, shortened: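 Gel-purified human platelets pretreated with or without 1 μM test compound, then stimulated with 3 nmol/L thrombin for 15 min. Equal protein resolved on 10% SDS-PAGE and immunoblotted for phospho-AKT and phospho-ERK, with β-actin as loading control.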

[8] = system: human platelets; assay: Collagen-mediated human platelet aggregation; format: cell-based; details: 10 μg/mL collagen; 3 μmol/L GPR310 or 30 μmol/L ML355; P<0.001
[9] = molecular target: CXCR4 (Homo sapiens, UniProt P61073); assay: Calcium flux in human neutrophils, SDF1α; format: cell-based; details: GPR310 6 μM, 100 nmol/L SDF1α
[10] = Pharmacokinetics of sc injected pepducin in mouse plasma; format: in vivo; details: CD-1, mouse, 10 mg/kg
Procedure, shortened: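 CD-1 mice given 10 mg/kg test compound subcutaneously in 10% DMSO. Vena cava blood drawn into heparin at 5, 15 and 30 min and 1, 4, 5, 14 and 24 h. Pepducin extracted from plasma and quantified by LC-MS to obtain peak level and terminal elimination.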

[11] = system: mouse platelets; assay: Ex vivo platelet aggregation after sc dosing; format: in vivo; details: mice, 10 mg/kg sc, 4 h; AYPGKF 100 μmol/L or thrombin 10 nmol/L
[12] = system: PAR4; assay: AYPGKF-mediated calcium flux in human platelets; format: cell-based; details: 3 μM GPR310, 160 μM AYPGKF, fura-2-labeled human platelets
Procedure, shortened: (§1)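 Gel-purified platelets loaded with 2.5 μM fura-2/AM, 30 min at 37 °C. Emission recorded at 510 nm with dual excitation at 340/380 nm. For line 6, platelets preincubated with test compound or vehicle before AYPGKF.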

[13] = system: IL-8 receptor CXCR1/2; assay: Calcium flux in human neutrophils, IL-8; format: cell-based; details: GPR310 6 μM, 50 nmol/L IL-8
[14] = system: p38 MAPK phosphorylation; assay: Immunoblot of 12; format: cell-based, human
Procedure, shortened: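 Gel-purified human platelets incubated in an aggregometer at 37 °C with 12(S)-HETE, with or without 1 or 3 μM test compound, for various times. Solubilised in SDS-PAGE sample buffer and run on 10% SDS-PAGE at equal protein. Immunoblotted for phospho-p38 (Thr180/Tyr182).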

[15] = Tail bleeding time; format: in vivo, mouse; details: mice, 4 hours after 5 and 10 mg/kg sc, n=10
Procedure, shortened: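 Mice anaesthetised 4 h after subcutaneous test compound or vehicle and kept on a 37 °C homeothermic blanket. Tail transected 5 mm from the tip and immersed at once in 37 °C saline. Time to cessation recorded; cessation counted only once bleeding had stopped for 1 min.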

[16] = system: mouse platelets; assay: AYPGKF-induced aggregation and ATP release in mouse PRP; format: cell-based; details: 30 μM GPR310 spiked, 100 μM AYPGKF
Procedure, shortened: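 Mouse platelet-rich plasma spiked with test compound, then stimulated with 100 μM AYPGKF. Run at 37 °C with stirring at 900 rpm in a lumi-aggregometer. Aggregation and dense-granule ATP release recorded together; ATP detected with luciferin/luciferase reagent and calibrated against an ATP standard.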

[17] = system: RASA3; assay: Thrombin-induced RASA3 membrane localization in human platelets; format: cell-based; details: GPR310 1 μM, AZD1283 10 μM, dual, or LY294002 10 μM, 3 nmol/L thrombin
[18] = system: Rap1; assay: Thrombin-induced Rap1 activation in human platelets; format: cell-based; details: GPR310 3 μM, AZD1283 10 μM or dual; 3 nmol/L thrombin, 15 min, gel-purified platelets
[19] = molecular target: T3, GPR31 (Homo sapiens, UniProt O00270); assay: Cre-luciferase activation assay in GPR31-transfected CHO cells; format: cell-based; details: 6 hours
Procedure, shortened: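 CHO cells cotransfected by lipofection with Cre-luciferase and GPR31 plasmids, 8 μg each. Cells plated and treated 6 h with 10 μM forskolin with or without 300 nmol/L 12(S)-HETE. Cells then lysed and luciferase activity read as relative light units.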
Target sequence in this assay (O00270 whole entry, species assumed): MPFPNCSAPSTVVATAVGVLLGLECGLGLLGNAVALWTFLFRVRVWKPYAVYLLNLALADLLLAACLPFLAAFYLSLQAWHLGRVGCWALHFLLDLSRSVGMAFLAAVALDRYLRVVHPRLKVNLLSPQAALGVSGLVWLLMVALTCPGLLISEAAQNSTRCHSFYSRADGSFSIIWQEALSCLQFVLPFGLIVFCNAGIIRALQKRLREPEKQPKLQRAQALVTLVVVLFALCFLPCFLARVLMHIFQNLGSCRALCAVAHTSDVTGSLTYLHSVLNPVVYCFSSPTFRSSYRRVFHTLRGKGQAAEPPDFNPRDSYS

[20] = system: PAR4; assay: PAR4; format: cell-based, human; details: 30 μmol/L ML355, 2 min preincubation, 160 μmol/L AYPGKF, aggregation at 15 min
[21] = molecular target: T3, GPR31; assay: 12; format: cell-based; details: 100 nmol/L 12(S)-HETE, human platelets, signal at 15 to 120 minutes
Procedure, shortened: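 Gel-purified human platelets pretreated with test compound at graded levels, then activated with 12(S)-HETE. Lysis on ice for 10 min in Tris-HCl pH 7.5 buffer with NP-40, DTT and protease inhibitors, then cleared at 14 000 g. Rap1-GTP pulled down with RalGDS-RBD agarose, 60 min at 4 °C. Detected by 15% SDS-PAGE and anti-Rap1 immunoblot; lysate aliquots used for total Rap1. IC50 from dose response.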
Target sequence in this assay (O00270 whole entry): as the sequence (O00270 whole entry, species assumed) above

[22] = molecular target: T3, GPR31; assay: 12; format: cell-based; details: 10 and 20 μM 12(S)-HETE, fura-2-labeled GPR31/CHO cells
Procedure, shortened: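 Human GPR31 transiently transfected into CHO cells. Cells labelled with fura-2 and challenged with 12(S)-HETE; Ca2+ flux followed over time.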
Target sequence in this assay (O00270 whole entry, species assumed): as above

[23] = system: human platelets; assay: Platelet aggregation by 12; format: cell-based; details: 5, 10 and 20 μmol/L 12(S)-HETE, human PRP
[24] = system: human platelets; assay: 12; format: cell-based; details: 10 μM 12(S)-HETE, fura-2-labeled human platelets
Procedure, shortened: as §1

Chain of CXCR4 (P61073 whole entry): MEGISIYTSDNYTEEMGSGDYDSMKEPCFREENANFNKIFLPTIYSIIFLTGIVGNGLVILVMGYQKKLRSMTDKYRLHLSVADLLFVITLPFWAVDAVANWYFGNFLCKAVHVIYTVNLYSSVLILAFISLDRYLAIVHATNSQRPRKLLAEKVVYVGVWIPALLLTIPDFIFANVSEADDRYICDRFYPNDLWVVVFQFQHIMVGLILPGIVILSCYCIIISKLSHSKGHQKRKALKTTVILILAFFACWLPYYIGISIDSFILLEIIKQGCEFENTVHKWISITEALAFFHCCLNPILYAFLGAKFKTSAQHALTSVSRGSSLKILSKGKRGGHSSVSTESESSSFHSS

SMILES: CCCCCCCCCCCCCCCC(=O)N[C@@H](CCCNC(=N)N)C(=O)N[C@@H](C)C(=O)N[C@@H](CC(C)C)C(=O)N[C@@H](CCC(N)=O)C(=O)N[C@@H](CCCCN)C(=O)N[C@@H](CCCNC(=N)N)C(=O)N[C@@H](CC(C)C)C(=O)N[C@@H](CCCNC(=N)N)C(=O)N[C@@H](CCC(=O)O)C(=O)N1CCC[C@H]1C(=O)N[C@@H](CCC(=O)O)C(=O)N[C@@H](CCCCN)C(=O)N[C@@H](CCC(N)=O)C(=O)N1CCC[C@H]1C(=O)N[C@@H](CCCCN)C(=O)N[C@@H](CC(C)C)C(=O)N[C@@H](CCC(N)=O)C(=O)N[C@@H](CCCNC(=N)N)C(=O)N[C@@H](C)C(=O)N[C@@H](CCC(N)=O)C(=O)N[C@@H](C)C(N)=O [GPR310] (Palmitoyl-RALQKRLREPEKQPKLQRAQA-NH2; C-terminus assumed)
- inhibition of recombinant PAR2 calcium flux [1]: no detected inhibition
- inhibition of AYPGKF-induced Rap1-GTP signal [2]: significantly attenuated
- inhibition of calcium flux (ADP receptors) [3]: did not inhibit
- clot retraction time vs vehicle [4]: longer clot retraction times
- inhibition of PAR1 calcium flux [5]: minimal inhibition
- inhibition of PAR1-mediated platelet aggregation ([6]; 10 μmol/L GPR310, 3 μM SFLLRN, gel-purified human platelets): significant inhibition
- inhibition of PAR1-mediated platelet aggregation ([6]; 10 μmol/L GPR310, 10 μmol/L SFLLRN, gel-purified human platelets): no significant effect
- inhibition of thrombin-induced Akt phosphorylation [7]: attenuated
- inhibition of thrombin-mediated ERK activation [7]: inhibited
- inhibition of collagen-mediated platelet aggregation [8]: almost completely inhibited
- inhibition of calcium flux (CXCR4) [9]: did not inhibit
- Tmax [10]: 1 h
- level at time molar at 4 h [10]: 3500 nM
- level at time molar at 14 h [10]: 10 nM
- ex vivo antiplatelet effect at high agonist concentration [11]: reversed
- suppression of AYPGKF-mediated Ca2+ response [12]: 80%
- inhibition of calcium flux (CXCR1/2) [13]: did not inhibit
- inhibition of 12(S)-HETE-induced p38 MAPK phosphorylation ([14]; 1 to 3 μM GPR310, human platelets): completely attenuated
- tail bleeding time vs vehicle control [15]: no difference
- inhibition of ATP release, mouse PRP [16]: inhibited
- inhibition of platelet aggregation, mouse PRP [16]: inhibited
- suppression of thrombin-induced RASA3 appearance in plasma membrane [17]: complete suppression
- inhibition of thrombin-induced Rap1 activation [18]: partially suppressed

SMILES: C=C[C@@]1(C)CC(=O)[C@]2(O)[C@@]3(C)[C@@H](O)CCC(C)(C)[C@@H]3[C@H](O)[C@H](OC(C)=O)[C@@]2(C)O1 [forskolin]
- induction of cAMP-responsive element-luciferase reporter ([19]; CHO-K1 cells expressing GPR31 and Cre-luciferase, 10 μM forskolin): 10 fold

SMILES: CCOC(=O)c1cc(C#N)c(N2CCC(C(=O)NS(=O)(=O)Cc3ccccc3)CC2)nc1C [AZD1283, reference compound]
- clot retraction time vs vehicle [4]: longer clot retraction times
- suppression of thrombin-induced RASA3 appearance in plasma membrane [17]: complete suppression
- inhibition of thrombin-induced Rap1 activation [18]: partially suppressed

SMILES: COc1cccc(CNc2ccc(S(=O)(=O)Nc3nc4ccccc4s3)cc2)c1O [ML355, reference compound]
- inhibition of PAR1-mediated platelet aggregation ([6]; 30 μmol/L ML355, 3 μmol/L SFLLRN): considerable inhibition
- inhibition of PAR1-mediated platelet aggregation ([6]; 30 μmol/L ML355, 10 μmol/L SFLLRN): but not 10 μmol/L SFLLRN
- inhibition of collagen-mediated platelet aggregation [8]: to a similar extent
- inhibition of PAR4-mediated platelet aggregation [20]: inhibition

SMILES: CCCCC/C=C\C[C@H](O)/C=C/C=C\C/C=C\CCCC(=O)O [12(S)-HETE]
- Rap1-GTP activation [21]: strongly activated
- calcium mobilization [22]: low but detectable calcium transients
- p38 MAPK phosphorylation activation ([14]; 100 nmol/L 12(S)-HETE, 15 minutes, human platelets): rapidly (15 minutes) activated
- inhibition of AC (adenylyl cyclase) activity ([19]; 300 nmol/L 12(S)-HETE with 10 μM forskolin, not observed in Cre-luci controls): significant inhibition
- activation of platelet aggregation [23]: failed to effectively activate platelet aggregation
- calcium flux [24]: negligible
